Columns and labels:
[1] = test system: Madin–Darby Canine Kidney (MDCK) cells; assay: In vitro cytotoxicity; type: cell-based; details: 12 h
How it was run: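 MDCK cells seeded at 5×10³ cells/well in DMEM with 10% FBS and 1% penicillin/streptomycin, then held 24 h at 37°C. Treated with test formulations diluted in DMEM at 1, 10, 25, 50, 100, 250 and 500 µg/mL drug equivalent, with matching excipient-only controls, for 12 h. WST-8 was added for 2 h and absorbance read at 450 nm. Viability is expressed relative to untreated cells.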

In vitro drug release = type: physicochemical; details: 37°C, 100 rpm
How it was run: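 Drug release from the formulation and from free drug was tested in 900 mL of 0.1 N HCl (pH 1.2) or phosphate buffer (pH 6.8). USP apparatus I (basket) was run at 100 rpm and 37±0.2°C. Results are given as cumulative percentage released over time.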

[2] = test system: CT26 (murine colon cancer) tumor; assay: In vivo tumor growth inhibition in CT26 tumor-bearing mice; set-up: species or system BALB/c mice
How it was run: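 Female BALB/c mice, 6 weeks old, received 1×10⁶ CT26 cells in PBS in the right dorsal flank. At 70–100 mm³, mice were randomised to seven groups of 14: untreated; IV drug 3.3 or 10 mg/kg once biweekly; oral aqueous drug 10 mg/kg daily; oral formulation at 2.5, 10 or 20 mg/kg equivalent daily, for 21 days. Mice were fasted 4 h before and 2 h after dosing. Caliper volume (width²×length×0.52) was recorded every 3 days. Day-21 tumors were weighed and stained for CD31, PCNA and TUNEL.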

[3] = test system: HCT116 (human colon cancer) tumor; assay: In vivo tumor growth inhibition in HCT116 tumor-bearing mice; set-up: species or system BALB/c nude mice
How it was run: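 Female BALB/c nude mice, 6 weeks old, received 1×10⁷ HCT116 cells in PBS in the right dorsal flank. At 70–100 mm³, mice were randomised to the same seven arms: untreated; IV drug 3.3 or 10 mg/kg biweekly; oral aqueous drug 10 mg/kg daily; oral formulation at 2.5, 10 or 20 mg/kg daily, for 21 days. Mice were fasted 4 h before and 2 h after dosing. Caliper volume (width²×length×0.52) was recorded every 3 days, and tumors were weighed at day 21.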

[4] = CT26, once-biweekly IV 10 mg/kg OP, 21 days
[5] = HCT116 tumors, day 21, groups OP-IV (10), ODSF (10), ODSF (20)

SMILES: O=C1[O][Pt]2([NH][C@@H]3CCCC[C@H]3[NH]2)[O]C1=O (relative stereo) [OP, cis-[(1R,2R)-1,2-cyclohexanediamine-N,N’] [oxalato(2)-O,O´] platinum]
- Cell viability ([1]; 250 µg/mL): 74.8±6.82%
- Cell viability ([1]; 500 µg/mL): 55.3±7.79%
- Concentrations at which cytotoxicity was demonstrated [1]: higher than 100 µg/mL
- Cumulative drug release (In vitro drug release; pH 1.2 (0.1 N HCl), at 60 min): exceeded 90%
- Cumulative drug release (In vitro drug release; pH 6.8 phosphate buffer, at 120 min): exceeded 90%
- Inhibition of tumor growth rate compared to the control group ([2]; CT26, once-biweekly IV 3.3 mg/kg OP, 21 days): 40.0%
- Tumor suppression compared to the OP-S (10) group [2, 4]: 53.3%
- Tumor suppression compared to the control group [2, 4]: 70.2%
- Reduction of isolated tumor mass compared to the controls ([2]; CT26, once-biweekly IV 10 mg/kg OP, day 21): 71.7%
- TUNEL-positive cells (apoptosis) compared to the controls ([2]; CT26 tumors, day 21, groups ODSF (10), ODSF (20), OP-IV (10)): significant increases in the number of TUNEL-positive cells
- CD31-positive microvessels (immunohistochemistry) ([2]; CT26 tumors, day 21, groups OP-IV (3.3), OP-S (10), ODSF (10), ODSF (20)): greater numbers of microvessels
- Numbers of PCNA-positive cells (proliferation) ([2]; CT26 tumors, day 21, groups OP-S, OP-IV (10), ODSF (10), ODSF (20), listed as OP-S): significantly higher
- Reduction in tumor volume compared to controls ([3]; HCT116, once-biweekly IV 3.3 mg/kg OP): 33.5%
- Numbers of CD31-positive microvessels compared to the control and OP-S (10) groups [3, 5]: marked reductions
- Numbers of PCNA-positive proliferating cells compared to the control and OP-S (10) groups [3, 5]: marked reductions
- TUNEL-positive apoptotic cells compared to the control and OP-S (10) groups [3, 5]: significantly greater numbers of TUNEL-positive apoptotic cells

Source: publication PMC7555381 (International Journal of Nanomedicine, 2020)
